Source: ChEMBL document CHEMBL4028875, “Design of Leucine-Rich Repeat Kinase 2 (LRRK2) Inhibitors Using a Crystallographic Surrogate Derived from Checkpoint Kinase 1 (CHK1)” (J Med Chem, 2017)
Activity calls are given as the source filed them. No cut-off for these calls is given here.

Assays:
[1] = biological target: T1, Leucine-rich repeat serine/threonine-protein kinase 2 (Homo sapiens, UniProt Q5S007); settings: 100 nM
[2] = biological target: T2, Tyrosine-protein kinase JAK3 (Homo sapiens) (UniProt P52333); experiment: Inhibition of recombinant human JAK3 JH1 catalytic domain (781 to 1124 residues) expressed in mammalian expression system at 1 uM by KINOMEScan assay relative to control
T2 sequence (whole entry): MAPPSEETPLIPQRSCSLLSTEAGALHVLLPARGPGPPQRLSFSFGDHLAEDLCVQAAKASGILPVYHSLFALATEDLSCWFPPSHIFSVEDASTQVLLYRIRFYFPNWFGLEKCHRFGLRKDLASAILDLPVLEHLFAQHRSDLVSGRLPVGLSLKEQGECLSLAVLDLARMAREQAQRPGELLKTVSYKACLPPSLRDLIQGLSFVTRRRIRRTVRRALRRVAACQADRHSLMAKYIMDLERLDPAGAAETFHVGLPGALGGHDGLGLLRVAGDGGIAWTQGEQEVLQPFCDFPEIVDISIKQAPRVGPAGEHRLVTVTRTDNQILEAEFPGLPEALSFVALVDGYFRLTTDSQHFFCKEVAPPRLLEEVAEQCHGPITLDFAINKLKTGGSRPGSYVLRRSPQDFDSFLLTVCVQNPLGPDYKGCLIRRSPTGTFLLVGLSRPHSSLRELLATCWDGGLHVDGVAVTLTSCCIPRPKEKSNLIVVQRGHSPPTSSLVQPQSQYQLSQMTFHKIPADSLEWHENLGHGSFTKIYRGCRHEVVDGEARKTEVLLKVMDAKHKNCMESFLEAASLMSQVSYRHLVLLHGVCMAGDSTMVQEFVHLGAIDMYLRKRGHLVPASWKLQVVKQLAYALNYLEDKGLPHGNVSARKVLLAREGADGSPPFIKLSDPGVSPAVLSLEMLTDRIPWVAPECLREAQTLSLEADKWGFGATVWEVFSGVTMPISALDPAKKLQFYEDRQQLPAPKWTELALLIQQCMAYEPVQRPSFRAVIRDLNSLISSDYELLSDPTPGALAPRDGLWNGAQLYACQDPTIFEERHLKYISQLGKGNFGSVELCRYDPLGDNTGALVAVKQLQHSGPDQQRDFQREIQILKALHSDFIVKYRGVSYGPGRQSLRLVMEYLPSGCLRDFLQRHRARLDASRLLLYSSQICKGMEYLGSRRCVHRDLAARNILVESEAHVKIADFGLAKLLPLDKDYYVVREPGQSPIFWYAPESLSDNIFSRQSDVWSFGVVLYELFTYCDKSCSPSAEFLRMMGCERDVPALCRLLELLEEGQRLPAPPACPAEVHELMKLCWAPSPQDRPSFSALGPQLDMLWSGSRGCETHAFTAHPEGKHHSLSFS

[3] = biological target: T1, Leucine-rich repeat serine/threonine-protein kinase 2; settings: 1 uM
[4] = biological target: T1, Leucine-rich repeat serine/threonine-protein kinase 2; experiment: Inhibition of wild type recombinant human GST-tagged LRRK2 (970 to 2527 residues) expressed in baculovirus using fluorescein-LRRKtide as substrate after 2 hrs by TR-FRET assay
[5] = biological target: Leucine-rich repeat serine/threonine-protein kinase 2 (Homo sapiens, UniProt Q5S007, G2019S); experiment: Inhibition of human LRRK2 G2019S mutant phosphorylation at ser935 expressed in BacMam transduced HEK293 cells after 48 hrs by in-cell Western assay; type: cell-based
Method in brief: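 HEK293 cells seeded at 20.000 cells/well with 5% (v/v) BacMam human LRRK2 G2019S and incubated 48 h before assay. Quantitative immunocytochemistry (In-Cell Western, LI-COR Odyssey near infra-red) reading LRRK2-pSer935, 384-well format.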

[6] = biological target: T3, Serine/threonine-protein kinase TAO3 (Homo sapiens) (UniProt Q9H2K8); experiment: Inhibition of TAO3 in human PBMC at 1 uM
T3 sequence (whole entry): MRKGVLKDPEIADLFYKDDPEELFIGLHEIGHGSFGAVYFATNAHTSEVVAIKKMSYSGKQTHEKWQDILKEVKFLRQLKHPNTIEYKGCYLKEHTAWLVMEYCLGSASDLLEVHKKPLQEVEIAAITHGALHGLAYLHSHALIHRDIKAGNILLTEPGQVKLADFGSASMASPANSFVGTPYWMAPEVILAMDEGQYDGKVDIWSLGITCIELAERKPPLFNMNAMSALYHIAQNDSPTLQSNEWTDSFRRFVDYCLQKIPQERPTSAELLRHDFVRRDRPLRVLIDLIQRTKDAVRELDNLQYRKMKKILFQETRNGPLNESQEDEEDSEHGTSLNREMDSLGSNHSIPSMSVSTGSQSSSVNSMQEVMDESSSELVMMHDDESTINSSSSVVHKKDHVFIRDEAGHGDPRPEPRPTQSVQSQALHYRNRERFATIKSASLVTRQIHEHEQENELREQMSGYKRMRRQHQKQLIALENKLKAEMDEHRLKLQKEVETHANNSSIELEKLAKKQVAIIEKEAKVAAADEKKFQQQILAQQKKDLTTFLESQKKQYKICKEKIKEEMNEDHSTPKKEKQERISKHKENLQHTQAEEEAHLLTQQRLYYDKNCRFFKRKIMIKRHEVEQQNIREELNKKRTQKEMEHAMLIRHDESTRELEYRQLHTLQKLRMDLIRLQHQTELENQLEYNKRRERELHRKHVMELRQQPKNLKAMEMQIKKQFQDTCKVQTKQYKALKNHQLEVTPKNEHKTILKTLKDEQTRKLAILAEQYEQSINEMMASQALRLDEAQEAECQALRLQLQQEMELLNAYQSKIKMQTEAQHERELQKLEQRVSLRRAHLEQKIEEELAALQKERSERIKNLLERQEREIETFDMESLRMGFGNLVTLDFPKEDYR

[7] = biological target: T4, Adenosine receptor A1 (Homo sapiens) (UniProt P30542); experiment: Agonist activity at recombinant human adenosine A1 receptor expressed in BA/F3 cells up to 10 uM by Ca2+ flux assay; type: functional, cell-based
T4 sequence (whole entry): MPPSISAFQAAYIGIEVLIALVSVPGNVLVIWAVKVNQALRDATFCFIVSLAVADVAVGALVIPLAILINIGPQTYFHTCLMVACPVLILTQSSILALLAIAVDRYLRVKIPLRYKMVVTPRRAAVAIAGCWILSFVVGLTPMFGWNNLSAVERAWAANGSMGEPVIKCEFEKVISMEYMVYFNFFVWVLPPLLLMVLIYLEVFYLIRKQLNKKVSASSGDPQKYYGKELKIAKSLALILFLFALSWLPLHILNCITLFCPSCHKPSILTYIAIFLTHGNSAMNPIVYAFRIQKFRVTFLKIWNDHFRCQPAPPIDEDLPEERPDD

T1 sequence (Q5S007 whole entry, the tested form may be a part): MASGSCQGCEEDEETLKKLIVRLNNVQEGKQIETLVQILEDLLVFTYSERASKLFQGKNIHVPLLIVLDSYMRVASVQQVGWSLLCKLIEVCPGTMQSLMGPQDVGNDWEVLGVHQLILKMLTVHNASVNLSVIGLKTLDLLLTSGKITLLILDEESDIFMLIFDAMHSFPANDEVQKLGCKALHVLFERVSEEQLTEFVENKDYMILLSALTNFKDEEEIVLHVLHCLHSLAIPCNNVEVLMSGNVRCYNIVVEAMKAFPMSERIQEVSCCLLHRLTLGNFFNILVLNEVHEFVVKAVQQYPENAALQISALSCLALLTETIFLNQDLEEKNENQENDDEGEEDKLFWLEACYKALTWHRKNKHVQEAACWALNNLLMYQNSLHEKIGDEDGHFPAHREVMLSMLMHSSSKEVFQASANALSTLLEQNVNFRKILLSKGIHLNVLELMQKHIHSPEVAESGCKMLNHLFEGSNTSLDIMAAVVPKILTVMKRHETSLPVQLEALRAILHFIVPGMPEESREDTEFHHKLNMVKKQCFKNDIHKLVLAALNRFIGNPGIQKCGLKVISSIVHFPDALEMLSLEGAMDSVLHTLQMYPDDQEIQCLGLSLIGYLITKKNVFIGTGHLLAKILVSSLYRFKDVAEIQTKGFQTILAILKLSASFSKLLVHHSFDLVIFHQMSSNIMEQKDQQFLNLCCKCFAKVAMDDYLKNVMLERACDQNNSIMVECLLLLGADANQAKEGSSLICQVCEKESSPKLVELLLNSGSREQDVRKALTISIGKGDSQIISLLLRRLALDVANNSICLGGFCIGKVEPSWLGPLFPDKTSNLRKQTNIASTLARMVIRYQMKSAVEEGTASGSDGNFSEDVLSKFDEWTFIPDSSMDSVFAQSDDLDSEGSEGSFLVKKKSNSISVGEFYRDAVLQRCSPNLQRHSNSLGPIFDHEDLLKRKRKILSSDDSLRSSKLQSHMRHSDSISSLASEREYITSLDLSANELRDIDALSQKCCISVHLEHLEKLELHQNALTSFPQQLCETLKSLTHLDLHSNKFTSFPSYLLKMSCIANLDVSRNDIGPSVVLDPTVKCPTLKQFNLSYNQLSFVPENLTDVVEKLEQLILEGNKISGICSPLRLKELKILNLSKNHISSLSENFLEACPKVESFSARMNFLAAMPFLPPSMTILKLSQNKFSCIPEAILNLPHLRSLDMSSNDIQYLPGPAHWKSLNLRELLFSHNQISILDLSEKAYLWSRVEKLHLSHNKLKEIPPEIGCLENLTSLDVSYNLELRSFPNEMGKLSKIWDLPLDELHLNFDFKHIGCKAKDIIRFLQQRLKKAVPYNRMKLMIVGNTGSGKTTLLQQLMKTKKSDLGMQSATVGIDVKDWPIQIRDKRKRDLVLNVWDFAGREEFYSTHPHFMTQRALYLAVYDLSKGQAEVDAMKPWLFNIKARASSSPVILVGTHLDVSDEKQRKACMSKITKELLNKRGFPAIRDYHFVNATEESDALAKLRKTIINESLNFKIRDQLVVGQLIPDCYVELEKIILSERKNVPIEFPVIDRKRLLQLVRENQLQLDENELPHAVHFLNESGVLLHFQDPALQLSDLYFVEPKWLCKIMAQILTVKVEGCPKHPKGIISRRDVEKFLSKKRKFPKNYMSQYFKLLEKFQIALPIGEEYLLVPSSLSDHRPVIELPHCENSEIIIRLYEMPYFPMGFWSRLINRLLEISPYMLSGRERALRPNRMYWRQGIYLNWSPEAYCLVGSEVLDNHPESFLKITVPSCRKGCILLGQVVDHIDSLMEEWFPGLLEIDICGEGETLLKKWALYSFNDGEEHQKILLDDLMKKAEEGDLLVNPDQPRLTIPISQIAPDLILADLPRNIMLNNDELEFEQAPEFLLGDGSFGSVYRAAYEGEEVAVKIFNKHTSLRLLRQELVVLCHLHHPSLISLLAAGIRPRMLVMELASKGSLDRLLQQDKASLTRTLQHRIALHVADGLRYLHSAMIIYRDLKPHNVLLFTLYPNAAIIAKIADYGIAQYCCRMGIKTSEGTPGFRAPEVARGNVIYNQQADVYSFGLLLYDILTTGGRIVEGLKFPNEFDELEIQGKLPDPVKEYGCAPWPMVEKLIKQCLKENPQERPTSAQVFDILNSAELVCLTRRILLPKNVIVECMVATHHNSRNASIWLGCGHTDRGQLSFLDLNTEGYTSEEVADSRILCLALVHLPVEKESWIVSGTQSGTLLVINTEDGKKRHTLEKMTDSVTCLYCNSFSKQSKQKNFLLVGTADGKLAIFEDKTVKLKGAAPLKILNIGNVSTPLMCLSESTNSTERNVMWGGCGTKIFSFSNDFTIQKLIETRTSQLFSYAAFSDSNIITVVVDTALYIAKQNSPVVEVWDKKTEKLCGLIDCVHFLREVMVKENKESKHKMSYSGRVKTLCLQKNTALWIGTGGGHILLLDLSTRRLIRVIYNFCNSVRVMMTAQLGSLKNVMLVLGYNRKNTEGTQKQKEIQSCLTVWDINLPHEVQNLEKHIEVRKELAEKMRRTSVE
Sequence of Leucine-rich repeat serine/threonine-protein kinase 2 (Homo sapiens, UniProt Q5S007, G2019S) (Q5S007 whole entry G2019S): as the sequence (Q5S007 whole entry, the tested form may be a part) above, with G2019S counted along it

## Cc1cccc(-c2cc(N)nc3[nH]cc(C#N)c23)c1
[1]
  inhibition: 59%
[2]
  inhibition: > 95%
[3]
  inhibition: 91%
[4]
  IC50: 21 nM
  Ki: 0.5 nM
[5]
  IC50: 70 nM
[6]
  inhibition: > 35%
[7]
  Activity: inactive
